According to ChEMBL document CHEMBL1144743, “Identification of prostaglandin D2 receptor antagonists based on a tetrahydropyridoindole scaffold” (Bioorg Med Chem Lett, 2008):

Tested on: not listed separately
Experiment: Antagonist activity at PGD2 subtype 1 in human platelet rich plasma assessed as inhibition of PGD2-induced accumulation of cAMP
Type: functional
Conditions: not given
How it was run: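 Blood from normal human volunteers; PRP prepared by centrifugation at 150g for 15 min. IBMX added (2 mM final) to block cAMP degradation. PRP samples preincubated 10 min at 37 °C with increasing compound concentrations in DMSO before PGD2 challenge. Reaction stopped with ethanol to lyse cells and extract cAMP. IC50 reported.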

| Compound | IC50 [nM] |
| --- | --- |
| CS(=O)(=O)c1cc(F)cc2c1c(C(=O)c1ccc(Cl)cc1)c1n2CCCC1CC(=O)O (centres undefined) | 4.6 |
| CCC(OC)c1cc(F)cc2c1c(Sc1ccc(Cl)cc1)c1n2CCC1CC(=O)O (centres undefined) | 6.7 |
| CC(C)c1cc(F)cc2c1c(Sc1ccc(Cl)cc1)c1n2CCC1CC(=O)O (centres undefined) | 8.6 |
| CS(=O)(=O)c1cc(F)cc2c1c(C(=O)c1ccc(Cl)cc1)c1n2CCCCC1CC(=O)O (centres undefined) | 5.2 |
| CS(=O)(=O)c1cc(F)cc2c1c(C(=O)c1ccc(Cl)cc1)c1n2CCC[C@@H]1CC(=O)O | 4.6 |

Molecular target: T1, Prostaglandin D2 receptor 2 (Homo sapiens, UniProt Q9Y5Y4)
T1 sequence (Q9Y5Y4 whole entry): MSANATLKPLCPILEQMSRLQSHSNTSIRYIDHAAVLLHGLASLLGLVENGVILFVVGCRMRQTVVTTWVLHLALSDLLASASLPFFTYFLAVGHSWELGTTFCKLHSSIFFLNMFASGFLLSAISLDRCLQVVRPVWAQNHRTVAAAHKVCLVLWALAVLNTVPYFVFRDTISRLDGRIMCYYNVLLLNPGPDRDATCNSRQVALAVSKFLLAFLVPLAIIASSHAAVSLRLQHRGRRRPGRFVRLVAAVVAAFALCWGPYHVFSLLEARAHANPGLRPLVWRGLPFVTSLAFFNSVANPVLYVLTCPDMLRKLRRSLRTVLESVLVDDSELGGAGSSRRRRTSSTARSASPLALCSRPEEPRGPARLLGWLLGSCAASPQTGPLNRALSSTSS
Experiment: Binding affinity to CRTH2 receptor
Conditions: not given

| Compound | Ki [nM] |
| --- | --- |
| CS(=O)(=O)c1cc(F)cc2c1c(C(=O)c1ccc(Cl)cc1)c1n2CCC[C@@H]1CC(=O)O | 19200 |

Molecular target: T2, Prostaglandin E2 receptor EP1 subtype (Homo sapiens, UniProt P34995)
T2 sequence (P34995 whole entry): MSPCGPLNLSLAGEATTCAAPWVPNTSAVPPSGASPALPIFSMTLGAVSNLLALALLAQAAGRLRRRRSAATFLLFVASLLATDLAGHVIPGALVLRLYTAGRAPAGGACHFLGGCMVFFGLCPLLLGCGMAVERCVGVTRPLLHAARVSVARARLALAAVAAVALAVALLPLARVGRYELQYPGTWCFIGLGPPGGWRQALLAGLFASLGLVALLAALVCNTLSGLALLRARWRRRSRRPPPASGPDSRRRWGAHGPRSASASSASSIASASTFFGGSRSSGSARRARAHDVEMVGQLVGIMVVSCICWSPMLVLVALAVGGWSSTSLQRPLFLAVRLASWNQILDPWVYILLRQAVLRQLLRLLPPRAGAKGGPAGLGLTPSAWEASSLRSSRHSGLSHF
Experiment: Binding affinity to EP1 receptor
Conditions: not given

| Compound | Ki [nM] |
| --- | --- |
| CS(=O)(=O)c1cc(F)cc2c1c(C(=O)c1ccc(Cl)cc1)c1n2CCC[C@H]1CC(=O)O | 2170 |
| CS(=O)(=O)c1cc(F)cc2c1c(C(=O)c1ccc(Cl)cc1)c1n2CCC[C@@H]1CC(=O)O | 142 |

Molecular target: Prostaglandin E2 receptor EP2 subtype (Homo sapiens, UniProt P43116)
Experiment: Binding affinity to EP2 receptor
Conditions: not given

Prostaglandin E2 receptor EP2 subtype, sequence (P43116 whole entry): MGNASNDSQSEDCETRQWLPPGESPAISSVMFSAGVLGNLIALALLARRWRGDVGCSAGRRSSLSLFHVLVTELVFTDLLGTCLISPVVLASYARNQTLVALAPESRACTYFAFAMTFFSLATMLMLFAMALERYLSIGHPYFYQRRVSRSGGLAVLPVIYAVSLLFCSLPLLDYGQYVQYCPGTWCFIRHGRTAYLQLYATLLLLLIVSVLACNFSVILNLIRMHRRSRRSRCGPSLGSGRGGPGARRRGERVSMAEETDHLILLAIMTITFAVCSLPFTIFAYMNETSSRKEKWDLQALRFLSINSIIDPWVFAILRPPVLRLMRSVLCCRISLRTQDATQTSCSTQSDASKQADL

| Compound | Ki [nM] |
| --- | --- |
| CS(=O)(=O)c1cc(F)cc2c1c(C(=O)c1ccc(Cl)cc1)c1n2CCC[C@H]1CC(=O)O | > 29200 |
| CS(=O)(=O)c1cc(F)cc2c1c(C(=O)c1ccc(Cl)cc1)c1n2CCC[C@@H]1CC(=O)O | 3400 |

Molecular target: T3, Prostaglandin E2 receptor EP3 subtype (Homo sapiens, UniProt P43115)
T3 sequence (P43115 whole entry): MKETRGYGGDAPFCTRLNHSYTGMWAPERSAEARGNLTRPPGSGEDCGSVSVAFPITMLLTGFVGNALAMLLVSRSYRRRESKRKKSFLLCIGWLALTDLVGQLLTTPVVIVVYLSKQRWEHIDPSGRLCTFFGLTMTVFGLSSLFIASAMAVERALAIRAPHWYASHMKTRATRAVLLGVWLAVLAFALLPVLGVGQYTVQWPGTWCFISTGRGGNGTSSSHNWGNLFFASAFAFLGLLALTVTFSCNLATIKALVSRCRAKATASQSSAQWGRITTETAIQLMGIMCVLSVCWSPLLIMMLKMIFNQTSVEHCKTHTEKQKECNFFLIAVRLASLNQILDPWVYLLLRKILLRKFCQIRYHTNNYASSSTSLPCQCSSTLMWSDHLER
Experiment: Binding affinity to EP3 receptor
Conditions: not given

| Compound | Ki [nM] |
| --- | --- |
| CS(=O)(=O)c1cc(F)cc2c1c(C(=O)c1ccc(Cl)cc1)c1n2CCC[C@H]1CC(=O)O | > 21400 |
| CS(=O)(=O)c1cc(F)cc2c1c(C(=O)c1ccc(Cl)cc1)c1n2CCC[C@@H]1CC(=O)O | 5060 |

Molecular target: Prostaglandin E2 receptor EP4 subtype (Homo sapiens, UniProt P35408)
Experiment: Binding affinity to EP4 receptor
Conditions: not given

Prostaglandin E2 receptor EP4 subtype, sequence (P35408 whole entry): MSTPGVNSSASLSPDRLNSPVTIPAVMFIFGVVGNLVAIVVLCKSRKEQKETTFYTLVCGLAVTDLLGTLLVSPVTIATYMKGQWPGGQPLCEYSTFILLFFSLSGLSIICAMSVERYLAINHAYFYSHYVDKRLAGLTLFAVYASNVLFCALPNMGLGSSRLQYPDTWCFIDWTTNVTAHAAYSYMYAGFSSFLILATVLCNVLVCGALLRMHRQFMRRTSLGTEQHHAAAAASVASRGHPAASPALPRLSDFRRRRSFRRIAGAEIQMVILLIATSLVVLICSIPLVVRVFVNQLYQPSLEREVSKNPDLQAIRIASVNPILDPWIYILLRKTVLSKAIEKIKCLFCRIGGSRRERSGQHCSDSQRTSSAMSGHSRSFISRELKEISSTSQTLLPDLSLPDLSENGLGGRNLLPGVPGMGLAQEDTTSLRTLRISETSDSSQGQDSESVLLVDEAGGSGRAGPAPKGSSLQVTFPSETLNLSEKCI

| Compound | Ki [nM] |
| --- | --- |
| CS(=O)(=O)c1cc(F)cc2c1c(C(=O)c1ccc(Cl)cc1)c1n2CCC[C@H]1CC(=O)O | > 16100 |
| CS(=O)(=O)c1cc(F)cc2c1c(C(=O)c1ccc(Cl)cc1)c1n2CCC[C@@H]1CC(=O)O | > 16500 |

Molecular target: Prostaglandin F2-alpha receptor (Homo sapiens, UniProt P43088)
Experiment: Binding affinity to FP receptor
Conditions: not given

Prostaglandin F2-alpha receptor, sequence (P43088 whole entry): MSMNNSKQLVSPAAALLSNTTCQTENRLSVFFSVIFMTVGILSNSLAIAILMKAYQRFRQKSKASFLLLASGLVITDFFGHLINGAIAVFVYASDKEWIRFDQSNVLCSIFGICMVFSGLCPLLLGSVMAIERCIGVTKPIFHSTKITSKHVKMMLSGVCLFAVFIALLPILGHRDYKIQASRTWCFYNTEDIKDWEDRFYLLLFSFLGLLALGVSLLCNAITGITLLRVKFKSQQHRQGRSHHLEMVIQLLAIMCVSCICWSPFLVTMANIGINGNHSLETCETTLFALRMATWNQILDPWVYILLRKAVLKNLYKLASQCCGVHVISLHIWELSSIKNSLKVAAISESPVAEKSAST

| Compound | Ki [nM] |
| --- | --- |
| CS(=O)(=O)c1cc(F)cc2c1c(C(=O)c1ccc(Cl)cc1)c1n2CCC[C@H]1CC(=O)O | > 24800 |
| CS(=O)(=O)c1cc(F)cc2c1c(C(=O)c1ccc(Cl)cc1)c1n2CCC[C@@H]1CC(=O)O | 21100 |

Molecular target: Prostacyclin receptor (Homo sapiens, UniProt P43119)
Experiment: Binding affinity to IP receptor
Conditions: not given

Prostacyclin receptor, sequence (P43119 whole entry): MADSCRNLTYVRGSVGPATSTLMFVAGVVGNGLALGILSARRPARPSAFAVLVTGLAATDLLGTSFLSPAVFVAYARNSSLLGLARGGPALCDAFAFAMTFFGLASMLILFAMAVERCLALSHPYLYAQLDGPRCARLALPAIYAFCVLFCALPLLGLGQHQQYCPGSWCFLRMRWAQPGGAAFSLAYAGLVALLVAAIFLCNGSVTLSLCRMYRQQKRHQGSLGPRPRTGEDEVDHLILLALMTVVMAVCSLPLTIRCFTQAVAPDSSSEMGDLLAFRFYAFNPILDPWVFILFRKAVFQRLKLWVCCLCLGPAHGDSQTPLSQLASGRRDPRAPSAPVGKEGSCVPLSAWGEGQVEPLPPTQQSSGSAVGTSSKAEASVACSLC

| Compound | Ki [nM] |
| --- | --- |
| CS(=O)(=O)c1cc(F)cc2c1c(C(=O)c1ccc(Cl)cc1)c1n2CCC[C@H]1CC(=O)O | > 22500 |
| CS(=O)(=O)c1cc(F)cc2c1c(C(=O)c1ccc(Cl)cc1)c1n2CCC[C@@H]1CC(=O)O | > 21200 |

Tested on: not listed separately
Experiment: Bioavailability in rat
Type: ADME, organism-based
Conditions: in vivo

| Compound | bioavailability [%] |
| --- | --- |
| CS(=O)(=O)c1cc(F)cc2c1c(C(=O)c1ccc(Cl)cc1)c1n2CCCC1CC(=O)O (centres undefined) | 100 |

Tested on: not listed separately
Experiment: Half life in rat
Type: ADME, organism-based
Conditions: in vivo

| Compound | half-life [h] |
| --- | --- |
| CS(=O)(=O)c1cc(F)cc2c1c(C(=O)c1ccc(Cl)cc1)c1n2CCCC1CC(=O)O (centres undefined) | 4.4 |

Molecular target: not listed separately
Experiment: Binding affinity to human recombinant PGD2 receptor subtype 1 by radioligand competition binding assay
Conditions: not given
How it was run: (§1)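 Radioligand competition binding on recombinant human receptors, DP1 or thromboxane TP receptor; Ki values reported.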

| Compound | Ki [nM] |
| --- | --- |
| O=C(O)CC1CCn2c1c(Sc1ccc(Cl)cc1)c1c(Br)cc(F)cc12 (centres undefined) | 7.7 |
| CS(=O)(=O)c1cc(F)cc2c1c(C(=O)c1ccc(Cl)cc1)c1n2CCC1CC(=O)O (centres undefined) | 6.9 |
| O=C(O)CC1CCn2c1c(Sc1ccc(Cl)cc1)c1ccc(F)cc12 (centres undefined) | 132 |
| CC(c1ccc(Cl)cc1)c1c2n(c3cc(F)cc(S(C)(=O)=O)c13)CCC2CC(=O)O (centres undefined) | 14.7 |
| CS(=O)(=O)c1cc(F)cc2c1c(CCc1ccc(Cl)cc1)c1n2CCC1CC(=O)O (centres undefined) | 18.9 |
| CS(=O)(=O)c1cc(F)cc2c1c(C(=O)c1ccc(Cl)cc1)c1n2CCCC1CC(=O)O (centres undefined) | 3 |
| CCC(OC)c1cc(F)cc2c1c(Sc1ccc(Cl)cc1)c1n2CCC1CC(=O)O (centres undefined) | 1.1 |
| CC(C)c1cc(F)cc2c1c(Sc1ccc(Cl)cc1)c1n2CCC1CC(=O)O (centres undefined) | 2.4 |
| CS(=O)(=O)c1cc(F)cc2c1c(C(=O)c1ccc(Cl)cc1)c1n2CCCCC1CC(=O)O (centres undefined) | 1.4 |
| CS(=O)(=O)c1cc(F)cc2c1c(C(=O)c1ccc(Cl)cc1)c1n2CCC[C@H]1CC(=O)O | 36 |
| O=C(O)CC1CCn2c1c(Sc1ccc(Cl)cc1)c1c(C3CC3)cc(F)cc12 (centres undefined) | 5.7 |
| CS(=O)(=O)c1cc(F)cc2c1c(C(=O)c1ccc(Cl)cc1)c1n2CCC[C@@H]1CC(=O)O | 1 |

Molecular target: T4, Thromboxane A2 receptor (Homo sapiens, UniProt P21731)
T4 sequence (P21731 whole entry): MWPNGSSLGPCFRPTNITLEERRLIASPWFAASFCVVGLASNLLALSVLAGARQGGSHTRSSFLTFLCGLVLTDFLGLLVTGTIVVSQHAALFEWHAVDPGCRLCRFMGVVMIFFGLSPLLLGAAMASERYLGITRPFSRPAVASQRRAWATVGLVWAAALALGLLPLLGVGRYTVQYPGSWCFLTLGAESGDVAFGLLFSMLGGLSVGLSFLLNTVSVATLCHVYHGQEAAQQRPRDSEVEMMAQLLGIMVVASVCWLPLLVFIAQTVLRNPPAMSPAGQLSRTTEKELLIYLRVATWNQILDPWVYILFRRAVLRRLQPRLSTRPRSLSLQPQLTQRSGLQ
Experiment: Binding affinity to human recombinant TP receptor by radioligand competition binding assay
Conditions: not given
How it was run: as §1

| Compound | Ki [nM] |
| --- | --- |
| O=C(O)CC1CCn2c1c(Sc1ccc(Cl)cc1)c1c(Br)cc(F)cc12 (centres undefined) | 17 |
| CS(=O)(=O)c1cc(F)cc2c1c(C(=O)c1ccc(Cl)cc1)c1n2CCC1CC(=O)O (centres undefined) | 6970 |
| O=C(O)CC1CCn2c1c(Sc1ccc(Cl)cc1)c1ccc(F)cc12 (centres undefined) | 17 |
| CC(c1ccc(Cl)cc1)c1c2n(c3cc(F)cc(S(C)(=O)=O)c13)CCC2CC(=O)O (centres undefined) | 3190 |
| CS(=O)(=O)c1cc(F)cc2c1c(CCc1ccc(Cl)cc1)c1n2CCC1CC(=O)O (centres undefined) | 219 |
| CS(=O)(=O)c1cc(F)cc2c1c(C(=O)c1ccc(Cl)cc1)c1n2CCCC1CC(=O)O (centres undefined) | 513 |
| CCC(OC)c1cc(F)cc2c1c(Sc1ccc(Cl)cc1)c1n2CCC1CC(=O)O (centres undefined) | 200 |
| CC(C)c1cc(F)cc2c1c(Sc1ccc(Cl)cc1)c1n2CCC1CC(=O)O (centres undefined) | 46 |
| CS(=O)(=O)c1cc(F)cc2c1c(C(=O)c1ccc(Cl)cc1)c1n2CCCCC1CC(=O)O (centres undefined) | 675 |
| CS(=O)(=O)c1cc(F)cc2c1c(C(=O)c1ccc(Cl)cc1)c1n2CCC[C@H]1CC(=O)O | 7150 |
| O=C(O)CC1CCn2c1c(Sc1ccc(Cl)cc1)c1c(C3CC3)cc(F)cc12 (centres undefined) | 136 |
| CS(=O)(=O)c1cc(F)cc2c1c(C(=O)c1ccc(Cl)cc1)c1n2CCC[C@@H]1CC(=O)O | 168 |
